Source: ChEMBL document CHEMBL3102784, “Salicylanilide diethyl phosphates: synthesis, antimicrobial activity and cytotoxicity” (Bioorg Med Chem, 2014)
Active and inactive are the calls of the source.

Key:
HepG2 = assay: Cytotoxicity against human HepG2 cells after 24 hrs by CellTiter assay; format: cell-based; conditions: HepG2, 24 h
In short: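 HepG2 cells (passage 27–33) in MEM with 10% FBS, L-glutamine and NEAA, seeded at 1×10^4 per well. Treated next day with compounds at 0.1–100 µM (or 0.1–25 µmol/L), triplicates, <1% DMSO, for 24 h at 37 °C, 5% CO2. MTS reagent added for 2 h, absorbance read at 490 nm. IC50 taken against untreated (100%) and 10% DMSO (0%) controls.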

Trichosporon asahii [1] = assay: Antifungal activity against Trichosporon asahii 1188 after 48 hrs by broth microdilution method; format: functional; conditions: Trichosporon asahii, 1188, 48 h
In short: (§1)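 Broth microdilution in RPMI 1640 with glutamine, fluconazole as reference. For yeasts, MIC is ≥80% growth reduction (IC80) versus control. For filamentous fungi, the value is expressed as IC50. Readings at 24 and 48 h.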

Candida tropicalis = assay: Antifungal activity against Candida tropicalis 156 at 500 micromol/L after 24 to 48 hrs by broth microdilution method; format: functional, organism-based; in short: as §1
Trichosporon asahii [2] = assay: Antifungal activity against Trichosporon asahii 1188 after 24 hrs by broth microdilution method; format: functional; conditions: Trichosporon asahii, 1188, 24 h; in short: as §1
[3] = test system: Trichophyton mentagrophytes; assay: Antifungal activity against Trichophyton mentagrophytes 445 after 120 hrs by broth microdilution method; format: functional; conditions: Trichophyton mentagrophytes, 445, 120 h
In short: (§2)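 Filamentous dermatophyte tested by broth microdilution in RPMI 1640 with glutamine, fluconazole as reference. Value expressed as IC50 relative to growth control. Read at 72 and 120 h.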

Mycobacterium kansasii [4] = assay: Antimycobacterial activity against Mycobacterium kansasii 6509/96 after 7 days; format: functional; conditions: 6509/96, 168 h
In short: (§3)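 Micromethod MIC in Šula's semisynthetic medium at 37 °C. Compounds added in DMSO at 1000 down to 0.032 µmol/L. Isoniazid standard in sterile water at 0.5–250 µmol/L. Inocula: H37Rv 10^3, M. avium 10^5, M. kansasii 10^4. Read at 14 and 21 d, plus 7 d for M. kansasii.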

Mycobacterium kansasii [5] = assay: Antimycobacterial activity against Mycobacterium kansasii My 235/80 after 14 days; format: functional; conditions: My 235/80, 336 h; in short: as §3
Mycobacterium kansasii [6] = assay: Antimycobacterial activity against Mycobacterium kansasii 6509/96 after 21 days; format: functional; conditions: 6509/96, 504 h; in short: as §3
Aspergillus fumigatus [7] = assay: Antifungal activity against Aspergillus fumigatus 231 after 24 hrs by broth microdilution method; format: functional; conditions: Aspergillus fumigatus, 231, 24 h; in short: as §1
Staphylococcus aureus [8] = assay: Antibacterial activity against methicillin-resistant Staphylococcus aureus H 5996/08 after 24 hrs by broth microdilution method; format: functional; conditions: H 5996/08, 24 h
In short: (§4)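 Broth microdilution in Mueller–Hinton broth, compounds dissolved in DMSO, tested over a dilution series from 500 downward. MIC taken as ≥95% growth reduction (IC95) versus drug-free control. Benzylpenicillin comparator. Readings at 24 and 48 h.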

Staphylococcus aureus [9] = assay: Antibacterial activity against methicillin-resistant Staphylococcus aureus H 5996/08 after 48 hrs by broth microdilution method; format: functional; conditions: H 5996/08, 48 h; in short: as §4
Mycobacterium kansasii [10] = assay: Antimycobacterial activity against Mycobacterium kansasii My 235/80 after 21 days; format: functional; conditions: My 235/80, 504 h; in short: as §3
[11] = test system: Staphylococcus epidermidis; assay: Antibacterial activity against Staphylococcus epidermidis H 6966/08 after 24 hrs by broth microdilution method; format: functional; conditions: H 6966/08, 24 h; in short: as §4
Pseudomonas aeruginosa = assay: Antibacterial activity against Pseudomonas aeruginosa CCM 1961 at 500 micromol/L after 24 to 48 hrs by broth microdilution method; format: functional, organism-based; in short: as §4
Mycobacterium avium [12] = assay: Antimycobacterial activity against isoniazid, rifampicin, ethambutol and ofloxacin-resistant Mycobacterium avium My 330/88 after 21 days; format: functional; conditions: My 330/88, 504 h; in short: as §3
Lichtheimia corymbifera [13] = assay: Antifungal activity against Absidia corymbifera 272 after 24 hrs by broth microdilution method; format: functional; conditions: Lichtheimia corymbifera, 272, 24 h; in short: as §1
Mycobacterium kansasii [14] = assay: Antimycobacterial activity against Mycobacterium kansasii My 235/80 after 7 days; format: functional; conditions: My 235/80, 168 h; in short: as §3
[15] = test system: Trichophyton mentagrophytes; assay: Antifungal activity against Trichophyton mentagrophytes 445 after 72 hrs by broth microdilution method; format: functional; conditions: Trichophyton mentagrophytes, 445, 72 h; in short: as §2
Staphylococcus aureus [16] = assay: Antibacterial activity against Staphylococcus aureus CCM 4516/08 after 48 hrs by broth microdilution method; format: functional; conditions: CCM 4516/08, 48 h; in short: as §4
Nakaseomyces glabratus = assay: Antifungal activity against Candida glabrata 20/I at 500 micromol/L after 24 to 48 hrs by broth microdilution method; format: functional, organism-based; in short: as §1
Enterococcus sp. = assay: Antibacterial activity against Enterococcus sp. J 14365/08 at 500 micromol/L after 24 to 48 hrs by broth microdilution method; format: functional, organism-based; in short: as §4
Staphylococcus aureus [17] = assay: Antibacterial activity against Staphylococcus aureus CCM 4516/08 after 24 hrs by broth microdilution method; format: functional; conditions: CCM 4516/08, 24 h; in short: as §4
Mycobacterium kansasii [18] = assay: Antimycobacterial activity against Mycobacterium kansasii 6509/96 after 14 days; format: functional; conditions: 6509/96, 336 h; in short: as §3
[19] = test system: Mycobacterium tuberculosis; assay: Antimycobacterial activity against Mycobacterium tuberculosis H37Rv My 331/88 after 14 days; format: functional; conditions: H37Rv My 331/88, 336 h; in short: as §3
Candida albicans [20] = assay: Antifungal activity against Candida albicans ATCC 44859 after 48 hrs by broth microdilution method; format: functional; conditions: ATCC 44859, 48 h; in short: as §1
Candida albicans [21] = assay: Antifungal activity against Candida albicans ATCC 44859 after 24 hrs by broth microdilution method; format: functional; conditions: ATCC 44859, 24 h; in short: as §1
Mycobacterium avium [22] = assay: Antimycobacterial activity against isoniazid, rifampicin, ethambutol and ofloxacin-resistant Mycobacterium avium My 330/88 after 14 days; format: functional; conditions: My 330/88, 336 h; in short: as §3
Pichia kudriavzevii [23] = assay: Antifungal activity against Candida krusei E28 after 48 hrs by broth microdilution method; format: functional; conditions: E28, 48 h; in short: as §1
Klebsiella pneumoniae [24] = assay: Antibacterial activity against Klebsiella pneumoniae D 11750/08 at 500 micromol/L after 24 to 48 hrs by broth microdilution method; format: functional, organism-based; in short: as §4
Klebsiella pneumoniae [25] = assay: Antibacterial activity against ESBL-positive Klebsiella pneumoniae J 14368/08 at 500 micromol/L after 24 to 48 hrs by broth microdilution method; format: functional, organism-based; in short: as §4
Pichia kudriavzevii [26] = assay: Antifungal activity against Candida krusei E28 after 24 hrs by broth microdilution method; format: functional; conditions: E28, 24 h; in short: as §1
Lichtheimia corymbifera [27] = assay: Antifungal activity against Absidia corymbifera 272 after 48 hrs by broth microdilution method; format: functional; conditions: Lichtheimia corymbifera, 272, 48 h; in short: as §1
Aspergillus fumigatus [28] = assay: Antifungal activity against Aspergillus fumigatus 231 after 48 hrs by broth microdilution method; format: functional; conditions: Aspergillus fumigatus, 231, 48 h; in short: as §1
[29] = test system: Staphylococcus epidermidis; assay: Antibacterial activity against Staphylococcus epidermidis H 6966/08 after 48 hrs by broth microdilution method; format: functional; conditions: H 6966/08, 48 h; in short: as §4
Escherichia coli = assay: Antibacterial activity against Escherichia coli CCM 4517 at 500 micromol/L after 24 to 48 hrs by broth microdilution method; format: functional, organism-based; in short: as §4
[30] = test system: Mycobacterium tuberculosis; assay: Antimycobacterial activity against Mycobacterium tuberculosis H37Rv My 331/88 after 21 days; format: functional; conditions: H37Rv My 331/88, 504 h; in short: as §3

CCOP(=O)(OCC)Oc1ccc(Br)cc1C(=O)Nc1cccc(Cl)c1
62.5 µM: MIC80 (Trichosporon asahii [1])
6.52 µM: IC50 (HepG2)
> 500 µM: MIC50 (Aspergillus fumigatus [7]) | MIC50 (Lichtheimia corymbifera [13]) | MIC80 (Candida albicans [20]) | MIC80 (Candida albicans [21]) | MIC50 (Lichtheimia corymbifera [27]) | MIC50 (Aspergillus fumigatus [28])
4 µM: MIC (Mycobacterium kansasii [4]) | MIC (Mycobacterium kansasii [14]) | MIC [19] | MIC [30]
250 µM: MIC95 (Staphylococcus aureus [9]) | MIC95 (Staphylococcus aureus [16]) | MIC95 [29]
inactive: Activity (Candida tropicalis) | Activity (Pseudomonas aeruginosa) | Activity (Nakaseomyces glabratus) | Activity (Enterococcus sp.) | Activity (Klebsiella pneumoniae [24]) | Activity (Klebsiella pneumoniae [25]) | Activity (Escherichia coli)
31.2 µM: MIC80 (Pichia kudriavzevii [26])
15.6 µM: MIC80 (Trichosporon asahii [2]) | MIC50 [3]
8 µM: MIC (Mycobacterium kansasii [5]) | MIC (Mycobacterium kansasii [6]) | MIC (Mycobacterium kansasii [10]) | MIC (Mycobacterium kansasii [18])
7.81 µM: MIC50 [15]
16 µM: MIC (Mycobacterium avium [12]) | MIC (Mycobacterium avium [22])
125 µM: MIC95 (Staphylococcus aureus [8]) | MIC95 [11] | MIC95 (Staphylococcus aureus [17]) | MIC80 (Pichia kudriavzevii [23])

CCOP(=O)(OCC)Oc1ccc(Cl)cc1C(=O)Nc1ccc(Br)cc1
2 µM: MIC [19] | MIC [30]
4 µM: MIC (Mycobacterium kansasii [4]) | MIC (Mycobacterium kansasii [14])
> 500 µM: MIC80 (Trichosporon asahii [1]) | MIC80 (Trichosporon asahii [2]) | MIC50 (Aspergillus fumigatus [7]) | MIC95 (Staphylococcus aureus [8]) | MIC95 (Staphylococcus aureus [9]) | MIC50 (Lichtheimia corymbifera [13]) | MIC80 (Candida albicans [20]) | MIC80 (Candida albicans [21]) | MIC80 (Pichia kudriavzevii [23]) | MIC80 (Pichia kudriavzevii [26]) | MIC50 (Lichtheimia corymbifera [27]) | MIC50 (Aspergillus fumigatus [28])
8 µM: MIC (Mycobacterium kansasii [5]) | MIC (Mycobacterium kansasii [6]) | MIC (Mycobacterium kansasii [10]) | MIC (Mycobacterium avium [12]) | MIC (Mycobacterium kansasii [18]) | MIC (Mycobacterium avium [22])
125 µM: MIC95 [11] | MIC95 (Staphylococcus aureus [16]) | MIC95 (Staphylococcus aureus [17]) | MIC95 [29]
1.56 µM: IC50 (HepG2)
inactive: Activity (Candida tropicalis) | Activity (Pseudomonas aeruginosa) | Activity (Nakaseomyces glabratus) | Activity (Enterococcus sp.) | Activity (Klebsiella pneumoniae [24]) | Activity (Klebsiella pneumoniae [25]) | Activity (Escherichia coli)
250 µM: MIC50 [3] | MIC50 [15]

CCOP(=O)(OCC)Oc1cc(Cl)ccc1C(=O)Nc1cccc(Cl)c1
500 µM: MIC95 (Staphylococcus aureus [8]) | MIC95 (Staphylococcus aureus [9]) | MIC95 (Staphylococcus aureus [16]) | MIC95 (Staphylococcus aureus [17]) | MIC95 [29]
250 µM: MIC95 [11]
8 µM: MIC (Mycobacterium kansasii [4]) | MIC (Mycobacterium kansasii [5]) | MIC (Mycobacterium kansasii [6]) | MIC (Mycobacterium kansasii [10]) | MIC (Mycobacterium kansasii [18]) | MIC [30]
inactive: Activity (Candida tropicalis) | Activity (Pseudomonas aeruginosa) | Activity (Nakaseomyces glabratus) | Activity (Enterococcus sp.) | Activity (Klebsiella pneumoniae [24]) | Activity (Klebsiella pneumoniae [25]) | Activity (Escherichia coli)
9.57 µM: IC50 (HepG2)
> 500 µM: MIC80 (Trichosporon asahii [1]) | MIC80 (Trichosporon asahii [2]) | MIC50 [3] | MIC50 (Aspergillus fumigatus [7]) | MIC50 (Lichtheimia corymbifera [13]) | MIC50 [15] | MIC80 (Candida albicans [20]) | MIC80 (Candida albicans [21]) | MIC80 (Pichia kudriavzevii [23]) | MIC80 (Pichia kudriavzevii [26]) | MIC50 (Lichtheimia corymbifera [27]) | MIC50 (Aspergillus fumigatus [28])
16 µM: MIC (Mycobacterium avium [12]) | MIC (Mycobacterium avium [22])
4 µM: MIC (Mycobacterium kansasii [14]) | MIC [19]
